Data published in the RNAGym collection of RNA variant scans (doi:10.1126/science.aae0568).
This sample holds only a part of the variants without activity.

B1: tRNA (parent)
chain: GUUCCGUUGGCGUAAUGGUAACGCGUCUCCCUCCUAAGGAGAAGACUGCGGGUUCGAGUCCCGUACGGAACG

Variants of: B1
Assay: yeast fitness relative to wild type (ratio to wild type); higher = fitter; tRNA-Arg(CCU), competitive growth, 37 C, YPD
Procedure, shortened: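 Amplicons of the tRNA-Arg(CCU) gene were sequenced, 100-nucleotide paired-end, from the start population and from each end population of a pooled yeast competition. The competition, in six parallel replicates, lasted 24 hours in YPD at 37°C. Fitness relative to wild type was calculated from changes in genotype frequencies. Genotypes had to have ≥ 100 starting reads, and estimates < 0.5 were set to 0.5.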

Row | Variant | yeast fitness
1 | GAUCCGUUGGCGUAAUGGUAUCGCGUCUCCCUCCUAAGGAGAAGACUGCGGGUUCGAGUCCCGUACGGAACG | 0.686
2 | GAUCCGUUGGCGUAAUGGUAUCGCGUCUCCCUCCUAAGGAGAAGACUGCAGGUUCGAGUCCCGUACGGAACG | ≤ 0.5
3 | GAUCCGUUGGCGUAAUGGUUACGCGUCUCCCUCCUAAGGAGAAGACUGCGGGAUCGAGUACCGUACGGAACG | 0.558
4 | GAUCCGUUGGCGUGAUGGUAACGCGUCUCCCUCCUAUGGAGAAGACUGCGGGUACGAGUCCCGUACGGAACG | ≤ 0.5
5 | GAUCCGUUGGCGUAUUGGUAACGCGUUUCACUCCUAAGGACAAGACUGAGGGUUGGAGUCACGUACGGAACG | ≤ 0.5
6 | GAUCCGUUGGCGUAAUGGUGACGCGUCUCCCUCCUAAGGAGAAGACUGCGGGUUGGAGUCCCGUACGGAACG | 0.537
7 | GAUCCGUUGGCGUAAUGGUAACGCGUCUCCCUCCUAAGGUGAAGACUACGGGUUCGAGUCCCGUACGGAACG | 0.681
8 | GAUCCGUUGGCGUAUUCGUAACGCGUCUCCCUCCUAAGGAGAAGACUGCGAGUUCGAGUCCCGUACGGAACG | ≤ 0.5
9 | GAUCCGUUGGCGUAAUGGUGACGCGUCUCCCUCAUAAGGAGAAGACUGUGGGUUCGAGUCCCGUACGGAACG | ≤ 0.5
10 | GAUCCGUUGGCGUAAUGGUAACGCGUCUCCCUCCUAGGGAGAAGACUGCGGGUUCGAGUCCCGUACGGAACG | 0.659
11 | GAUCCGUUGGCGUAAUGGUAACGCGUCUCCCUCCUAAGGAGCAGACUGCGGGUUCGAGUCCCGUACGGAACG | 0.818
12 | GAUCCGUUGGCGUAAUGGUGACGCGUGUCCCUCCUAAGGAGAAGACUGCGGGUUCGAGUCCCGUACGGAACG | ≤ 0.5
13 | GAUCCGUUGGCGUAAUGGUCACGCGUCUCCCUCCUAAGGAGAAGACUGCGGGUUCGAGUCCCGUACGGCACG | 0.78
14 | GAUCCGUUGGCGUAAUGGUAGCGCGUCUUCCUCCUAAGGUGAAGACUGCGGGUUCGAGUCCCGUACGGUACG | 0.59
15 | GAUCCGUUGGCGUCAUGGUAACGCGUCUCUCUCGUAAGGAGAAGACUGCGAGUUCGAGUCCCGUACGGAACG | ≤ 0.5
16 | GAUCCGUUGGCGUAGUGGUAACGCGUCUUCCUCCUAAGGAAAAGACUGCGGGUUCGAGUCCCGUACGGAACG | ≤ 0.5
17 | GAUCCGUUGGCGUAAUGGUACCGCGUCUUCCUCCUAAGGAGAAGACUGCGGCUUCGAGUCCCGUACGGAACG | ≤ 0.5
18 | GAUCCGUUGGCGUACUGGUAACGCGUCUCCCUCCUAAGGAGAAGACUGCGGGUUCGACUCCCGUACGGAACG | ≤ 0.5
19 | GAUCCGUUGGCGUAAUGGUAACGCGUCUCCCUCCUGAGGAGAAGACUGAGGGUUCGAGUCCCGUACGGAACG | ≤ 0.5

Row | Variant | yeast fitness
20 | GAUCCGUUGGCGUAAUGGUCACGCGUCUCCCUCCUAAGGAGAAGACUGCGGGUUCGAGUCCCGUACGGAACG | 0.928
21 | GAUCCGUUGGCGUAAUGGUGACGCGUCUCCCUCCUAAGGAGAAGACUGCGGGUUCGAGUCCCGUACGGAACG | 0.838
22 | GAUCCGUUGGCGUAAUGGUGACGCGUCUCCAUCCUAAGGAGAUGACUGCGGGUUCGAGUCACGUACGGAACG | ≤ 0.5
23 | GAUCCGUUGGCGUUAUGGUAACGCGUCUCCCUCCUAAGGAGAAGACUGCGGGUUCGAGUCCCGUACGGAACG | 0.682
24 | GAUCCGUUGGCGUAAUGGUAACGCGUCUCCCUCCUAGGGAGAAGACUGCGGGUUUGAGUCCCGUACGGAACG | ≤ 0.5
25 | GAUCCGUUGGCGUACUGGUAACGCGUCUCCCUCCUAAGGAGAAGACUGCGGGUUCGAGUCCCGUACGGCACG | ≤ 0.5
26 | GAUCCGUUGGCGUACUGGUAACGCGUCUCCCUCCUAAGGAGAAGACCGCGGGUUCGAGUCCCGUACGGAACG | ≤ 0.5
27 | GAUCCGUUGGCGUCAUGGUAACGCGUCUCUCUCGUAAGGAGAAGACUGCGGGUUCGAGUCCCGUACGGAACG | ≤ 0.5
28 | GAUCCGUUGGCGUAAUGGUCACGCGUUUCCCUCCUAAGGAGAAGACUGCGGGUUCGACUCCCGUACGGCACG | ≤ 0.5
29 | GAUCCGUUGGCGUAAUGGUAGCGCGUCUCCCUCCUAAGGAAAGGACUGCGGGUUCGAGUCCCGUACGGAACG | ≤ 0.5
30 | GAUCCGUUGGCGUAAUGGUAACGCGUCUCCCUCCUCAGGAGAAGCCUGCGGGUUGGAGUCCAGUACGAAACG | ≤ 0.5
31 | GAUCCGUUGGCGUAAUGGUGACGCGUCUCCCUCCUAAGGAGAAGACUGCGGGUUCGAGUCCCGUACGGCACG | 0.688
32 | GAUCCGUUGGCGUAAUGGUAGCGCGUCUCCCUCCUUAGGAGAAGACUGCGGGUUCGAGUCCCGUACGGAACG | 0.624
33 | GAUCCGUUGGCGUACUGGUAACGCGUCUCCCUCCUAAGGAGAAGACUGCGGGUUCGAGUCCCGUACGGAACG | 0.685
34 | GAUCCGUUGGCGUAUUGGUAACGCGUCUCCCUCCUAAGGAGAAGACUGCGGGUUCGAGUCCCGUACGGAACG | 0.753
35 | GAUCCGUUGGCGUGAUGGUAACGCCUCUCCCUCCUAAGGAGAAGACCCCGGGUUCGAGUCCCGUACGGAACG | 0.573
36 | GAUCCGUUGGCGUAAUGGUUCCGCGUUUCCCUACUAAGGAGAAGACUGCGGGUUCGAGUCCCGUACGGACCG | 0.528
37 | GAUCCGUUGGCGUUAUGGUAACGUGUCUCCCGCCUAAGGAGAAGACUGCGGGUUCGAGUCCCGUACGGAACG | 0.672
